Assay results taken from ChEMBL document CHEMBL4819095, “Development of ciclesonide analogues that block SARS-CoV-2 RNA replication” (Bioorg Med Chem Lett, 2021).
The source made the active and inactive calls. The rule behind the calls is not given here.

Tested on: SARS-CoV-2
Assay: Antiviral activity against SARS-CoV-2 JPN/TY/WK-251 infected in African Green monkey Vero E6 cells expressing TMPRSS2 assessed as reduction in viral plaques incubated for 18 hrs by plaque reduction assay
Format: functional, organism-based
Settings: Severe acute respiratory syndrome coronavirus 2, dose 0.625-80 µM

| SMILES | Activity |
| --- | --- |
| C[C@]12C=CC(=O)C=C1CC[C@@H]1[C@@H]2[C@@H](O)C[C@@]2(C)[C@H]1C[C@H]1O[C@@H](C3CCCCC3)O[C@]12C(=O)CN=[N+]=[N-] | Dose-Dependent Effect |
| C[C@]12C=CC(=O)C=C1CC[C@@H]1[C@@H]2[C@@H](O)C[C@@]2(C)[C@H]1C[C@H]1O[C@@H](C3CCCCC3)O[C@]12C(=O)CO [DESISOBUTYRYLCICLESONIDE] | Dose-Dependent Effect |
| C[C@]12C=CC(=O)C=C1CC[C@@H]1[C@@H]2[C@@H](O)C[C@@]2(C)[C@H]1C[C@H]1O[C@@H](C3CCCCC3)O[C@]12C(=O)CCl | Dose-Dependent Effect |
| CC(C)C(=O)OCC(=O)[C@@]12O[C@H](C3CCCCC3)O[C@@H]1C[C@H]1[C@@H]3CCC4=CC(=O)C=C[C@]4(C)[C@H]3[C@@H](O)C[C@@]12C [CICLESONIDE] | Dose-Dependent Effect |

Tested on: SARS-CoV-2
Assay: Antiviral activity against SARS-CoV-2 JPN/TY/WK-251 infected in African green monkey Vero E6 cells expressing TMPRSS2 assessed as reduction in viral RNA replication by measuring replication copies assessed per well at 10 uM incubated for 18 hrs by qRT-PCR analysis
Format: functional, Severe acute respiratory syndrome coronavirus 2
Settings: not given

| SMILES | Activity |
| --- | --- |
| C[C@]12C=CC(=O)C=C1CC[C@@H]1[C@@H]2[C@@H](O)C[C@@]2(C)[C@H]1C[C@H]1O[C@@H](C3CCCCC3)O[C@]12C(=O)CN=[N+]=[N-] | 2.1 10^5No_unit |
| C[C@]12C=CC(=O)C=C1CC[C@@H]1[C@@H]2[C@@H](O)C[C@@]2(C)[C@H]1C[C@H]1O[C@@H](C3CCCCC3)O[C@]12C(=O)CCl | 4.6 10^5No_unit |
| CC(C)C(=O)OCC(=O)[C@@]12O[C@H](C3CCCCC3)O[C@@H]1C[C@H]1[C@@H]3CCC4=CC(=O)C=C[C@]4(C)[C@H]3[C@@H](O)C[C@@]12C [CICLESONIDE] | 5.2 10^5No_unit |

Same assay, conditions: Severe acute respiratory syndrome coronavirus 2

| SMILES | Activity |
| --- | --- |
| C[C@]12C=CC(=O)C=C1CC[C@@H]1[C@@H]2[C@@H](O)C[C@@]2(C)[C@H]1C[C@H]1O[C@@H](C3CCCCC3)O[C@]12C(=O)COS(C)(=O)=O | Active |
| C[C@]12C=CC(=O)C=C1CC[C@@H]1[C@@H]2[C@@H](O)C[C@@]2(C)[C@H]1C[C@H]1O[C@@H](C3CCCCC3)O[C@]12C(=O)CO [DESISOBUTYRYLCICLESONIDE] | Active |
| C[C@]12C=CC(=O)C=C1CC[C@@H]1[C@@H]2[C@@H](O)C[C@@]2(C)[C@H]1C[C@H]1O[C@@H](C3CCCCC3)O[C@]12C(=O)CBr | Active |

Tested on: Vero C1008
Assay: Cytotoxicity against African green monkey Vero E6 cells expressing TMPRSS2 assessed as reduction in cell viability upto 40 uM incubated for 18 hrs by LDH assay
Format: cell-based
Settings: chlorocebus sabaeus, vero c1008, 18 h
Summary of the method: (§1)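 Vero E6/TMPRSS2 cells exposed for 18 h to compounds at concentrations up to 40 µM. Cytotoxicity read as lactate dehydrogenase (LDH) release. Each independent experiment run in triplicate.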

| SMILES | Activity |
| --- | --- |
| C[C@]12C=CC(=O)C=C1CC[C@@H]1[C@@H]2[C@@H](O)C[C@@]2(C)[C@H]1C[C@H]1O[C@@H](C3CCCCC3)O[C@]12C(=O)CN=[N+]=[N-] | Non-Toxic |
| C[C@]12C=CC(=O)C=C1CC[C@@H]1[C@@H]2[C@@H](O)C[C@@]2(C)[C@H]1C[C@H]1O[C@@H](C3CCCCC3)O[C@]12C(=O)CCl | Non-Toxic |
| CC(C)C(=O)NCC(=O)[C@@]12O[C@H](C3CCCCC3)O[C@@H]1C[C@H]1[C@@H]3CCC4=CC(=O)C=C[C@]4(C)[C@H]3[C@@H](O)C[C@@]12C | Non-Toxic |
| CC(C)C(=O)OCC(=O)[C@@]12O[C@H](C3CCCCC3)O[C@@H]1C[C@H]1[C@@H]3CCC4=CC(=O)C=C[C@]4(C)[C@H]3[C@@H](O)C[C@@]12C [CICLESONIDE] | Non-Toxic |

Tested on: Vero C1008
Assay: Cytotoxicity against African green monkey Vero E6 cells expressing TMPRSS2 assessed as reduction in cell viability at 40 uM incubated for 18 hrs by LDH assay
Format: cell-based
Settings: chlorocebus sabaeus, vero c1008, 18 h
Summary of the method: as §1

| SMILES | Activity |
| --- | --- |
| C[C@]12C=CC(=O)C=C1CC[C@@H]1[C@@H]2[C@@H](O)C[C@@]2(C)[C@H]1C[C@H]1O[C@@H](C3CCCCC3)O[C@]12C(=O)CI | Toxic |
| CN(C)CC(=O)[C@@]12O[C@H](C3CCCCC3)O[C@@H]1C[C@H]1[C@@H]3CCC4=CC(=O)C=C[C@]4(C)[C@H]3[C@@H](O)C[C@@]12C | Toxic |
| C[C@]12C=CC(=O)C=C1CC[C@@H]1[C@@H]2[C@@H](O)C[C@@]2(C)[C@H]1C[C@H]1O[C@@H](C3CCCCC3)O[C@]12C(=O)CBr | Toxic |

Tested on: Vero C1008
Assay: Cytotoxicity against African green monkey Vero E6 cells expressing TMPRSS2 assessed as reduction in cell viability at 20 uM incubated for 18 hrs by LDH assay
Format: cell-based
Settings: chlorocebus sabaeus, vero c1008, 18 h
Summary of the method: as §1

| SMILES | Activity |
| --- | --- |
| C[C@]12C=CC(=O)C=C1CC[C@@H]1[C@@H]2[C@@H](O)C[C@@]2(C)[C@H]1C[C@H]1O[C@@H](C3CCCCC3)O[C@]12C(=O)CN | Toxic |
| C[C@]12C=CC(=O)C=C1CC[C@@H]1[C@@H]2[C@@H](O)C[C@@]2(C)[C@H]1C[C@H]1O[C@@H](C3CCCCC3)O[C@]12C(=O)COS(C)(=O)=O | Toxic |
| C[C@]12C=CC(=O)C=C1CC[C@@H]1[C@@H]2[C@@H](O)C[C@@]2(C)[C@H]1C[C@H]1O[C@@H](C3CCCCC3)O[C@]12C(=O)CO [DESISOBUTYRYLCICLESONIDE] | Toxic |
